Test results: ChEMBL document CHEMBL4138058, “Design and synthesis of novel selective estrogen receptor degradation inducers based on the diphenylheptane skeleton” (Medchemcomm, 2017)

Assays:
Type in all cases: cell-based
[1] = biological target: T1, Estrogen receptor (Homo sapiens) (UniProt P03372); assay: Downregulation of ERalpha expression in human MCF7 cells at 1 uM after 6 hrs in presence of proteasome inhibitor MG132 by Western blot method relative to lamin B
T1 sequence (whole entry): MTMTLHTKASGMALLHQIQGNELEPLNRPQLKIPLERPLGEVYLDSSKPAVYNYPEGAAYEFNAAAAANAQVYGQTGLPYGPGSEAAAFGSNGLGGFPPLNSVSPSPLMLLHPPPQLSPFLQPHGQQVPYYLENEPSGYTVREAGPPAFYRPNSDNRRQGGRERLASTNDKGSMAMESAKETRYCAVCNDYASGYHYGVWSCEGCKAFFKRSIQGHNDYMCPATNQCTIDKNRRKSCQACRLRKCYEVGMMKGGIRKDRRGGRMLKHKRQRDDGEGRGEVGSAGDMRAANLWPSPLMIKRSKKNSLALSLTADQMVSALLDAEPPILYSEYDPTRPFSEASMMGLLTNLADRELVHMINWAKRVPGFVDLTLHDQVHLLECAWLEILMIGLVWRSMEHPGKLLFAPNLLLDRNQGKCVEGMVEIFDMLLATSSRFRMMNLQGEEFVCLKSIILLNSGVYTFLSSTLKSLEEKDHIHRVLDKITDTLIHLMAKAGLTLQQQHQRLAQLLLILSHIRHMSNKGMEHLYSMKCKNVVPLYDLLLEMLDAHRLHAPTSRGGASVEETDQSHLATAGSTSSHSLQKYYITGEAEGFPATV
Method in brief: (§1)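 MCF-7 cells kept in DMEM with 10% FBS, kanamycin and 10 μg/mL insulin, then exposed to compounds for 6 h. Lysates made in SDS buffer (0.1 M Tris-HCl pH 8.0, 10% glycerol, 1% SDS), boiled, BCA-normalized and run on SDS-PAGE. Blots probed with anti-ERα, AR, AhR or VDR and β-actin or lamin B. Chemiluminescence quantified as target/loading-protein ratio; means ± S.E., n=3.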

[2] = biological target: T1, Estrogen receptor (Homo sapiens); assay: Downregulation of ERalpha expression in human MCF7 cells at 3 uM after 6 hrs in presence of proteasome inhibitor MG132 by Western blot method relative to lamin B; method in brief: as §1
[3] = biological target: T1, Estrogen receptor (Homo sapiens); assay: Downregulation of ERalpha expression in human MCF7 cells at 10 uM after 6 hrs in presence of proteasome inhibitor MG132 by Western blot method relative to lamin B; method in brief: as §1
[4] = biological target: T2, Vitamin D3 receptor (Homo sapiens) (UniProt P11473); assay: Downregulation of VDR expression in human MCF7 cells at 1 uM after 6 hrs in presence of proteasome inhibitor MG132 by Western blot method relative to lamin B; method in brief: as §1
T2 sequence (whole entry): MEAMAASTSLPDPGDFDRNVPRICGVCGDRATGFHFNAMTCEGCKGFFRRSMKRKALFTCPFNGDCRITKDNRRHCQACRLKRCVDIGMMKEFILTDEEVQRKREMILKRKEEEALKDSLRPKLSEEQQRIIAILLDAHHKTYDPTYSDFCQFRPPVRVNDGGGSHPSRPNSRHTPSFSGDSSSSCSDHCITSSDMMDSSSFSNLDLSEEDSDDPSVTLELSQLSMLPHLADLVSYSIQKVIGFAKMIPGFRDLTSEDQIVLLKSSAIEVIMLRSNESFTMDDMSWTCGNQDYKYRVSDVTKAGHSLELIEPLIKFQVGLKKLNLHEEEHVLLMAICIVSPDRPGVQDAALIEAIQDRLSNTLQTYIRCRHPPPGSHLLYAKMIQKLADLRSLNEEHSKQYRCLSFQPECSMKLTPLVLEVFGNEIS

[5] = biological target: T3, Aryl hydrocarbon receptor (Homo sapiens, UniProt P35869); assay: Downregulation of AhR expression in human MCF7 cells at 3 uM after 6 hrs in presence of proteasome inhibitor MG132 by Western blot method relative to lamin B; conditions: mcf7, 6 h; method in brief: as §1
T3 sequence (P35869 whole entry): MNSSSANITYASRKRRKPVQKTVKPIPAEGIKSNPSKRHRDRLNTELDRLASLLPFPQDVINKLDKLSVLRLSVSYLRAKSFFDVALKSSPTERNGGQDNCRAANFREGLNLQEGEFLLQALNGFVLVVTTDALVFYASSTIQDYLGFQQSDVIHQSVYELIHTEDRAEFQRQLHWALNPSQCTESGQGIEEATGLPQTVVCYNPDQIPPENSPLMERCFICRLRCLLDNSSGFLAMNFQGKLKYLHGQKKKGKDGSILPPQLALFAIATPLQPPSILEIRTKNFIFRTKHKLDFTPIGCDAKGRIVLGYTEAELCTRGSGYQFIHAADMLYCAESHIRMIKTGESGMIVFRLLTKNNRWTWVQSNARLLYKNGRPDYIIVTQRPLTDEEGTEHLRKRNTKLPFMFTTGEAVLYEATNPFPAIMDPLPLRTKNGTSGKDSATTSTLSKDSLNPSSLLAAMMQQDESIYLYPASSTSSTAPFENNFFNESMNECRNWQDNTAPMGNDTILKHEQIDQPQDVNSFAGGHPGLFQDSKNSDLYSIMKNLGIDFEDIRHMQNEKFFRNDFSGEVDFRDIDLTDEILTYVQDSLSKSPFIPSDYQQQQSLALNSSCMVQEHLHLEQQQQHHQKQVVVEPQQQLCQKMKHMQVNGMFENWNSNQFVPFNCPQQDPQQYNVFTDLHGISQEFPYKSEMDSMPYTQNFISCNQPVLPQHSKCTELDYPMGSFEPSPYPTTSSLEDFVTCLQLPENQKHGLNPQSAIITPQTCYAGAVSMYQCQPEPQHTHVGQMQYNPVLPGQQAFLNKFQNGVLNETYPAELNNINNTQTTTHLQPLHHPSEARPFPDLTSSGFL

CCCCCCCCCCNCCOc1ccc(C(CCC)(CCC)c2ccc(O)c(C)c2)cc1C
Activity [1]: 117% | Activity [2]: 101% | Activity [3]: 105% | Activity [4]: 98% | Activity [5]: 99%
